# Laboratory results taken from PubChem BioAssay.
# The source made the active and inactive calls.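 How the source made its calls, unless noted: active means inhibition of the reporter signal at or above 50%; inactive means inhibition below 50%.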
# Experiments:
# [1] = inhibitors of TNFa-induced NFkB p65 translocation, primary screen, imaging, HUVEC, MLSMR starter and 10KST1 sets (AID 438;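 active means inhibition above 20% together with a positive visual image hit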;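 further: compound added about 3h40 before a 20 min TNFalpha stimulation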;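 on inhibition: signal is the nuclear over cytoplasmic p65 intensity ratio per well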); conditions: HUVEC TNFa-induced p65 nuclear translocation; cell count: measured here: nuclei count (cytotoxicity indicator), at 2.08 µM; inhibition: at 2 µM, stronger effect = higher value, 0% TNFa-plus-vehicle, 100% no-TNFa wells
# [2] = inhibitors of mutant huntingtin aggregation, primary screen, imaging, exon1htt(103Q)mCFP cells, high-content imaging (AID 483;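 active means visual image review flags a hit and inhibition of aggregation exceeds 20%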;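 further: compound exposure lasted 3 days before fixation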;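 on nuclei count: percent of the per-plate median nuclei count of sample wells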); conditions: exon1htt(103Q)mCFP cell line, aggregate imaging, at 2 µM; inhibition of aggregation: stronger effect = higher value; nuclei count: measured here: cell count, toxicity
# [3] = inhibitors of E-selectin induction by TNFa, primary screen, imaging, HUVEC, immunofluorescence, MLSMR starter and 10KST1 sets (AID 487;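 active means visually confirmed hit in the image check and inhibition above 20%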;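 on inhibition: signal is fraction of cell area covered by stained E-selectin grains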;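 on nuclei count: 100% = median nuclei count of all wells on the same plate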); conditions: HUVEC TNFalpha-induced E-selectin immunofluorescence imaging, at 2 µM; inhibition: stronger effect = higher value; nuclei count: measured here: cell number, toxicity
# [4] = biological target: Voltage-gated potassium channel subunit beta-2 (Rattus norvegicus) (UniProt P62483); experiment: KvBeta enzyme negative modulators, primary screen, biochemical, NADPH fluorescence (AID 622;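 active means fluorescence slope higher than the sample average by over 3 SD, cut at about -0.22 in these data, passing the limit was not always enough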;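 further: slope of raw intensity against log time taken from 70 to 1610 s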); conditions: recombinant KvBeta, 4-cyanobenzaldehyde reduction, at 10 µM, stronger effect = higher value
# [5] = biological target: Voltage-gated potassium channel subunit beta-2 (Rattus norvegicus) (UniProt P62483); experiment: KvBeta positive modulators, primary screen, biochemical, NADPH fluorescence (AID 623;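 active means NADPH fluorescence slope more negative than the mean of all samples by about 3 SD, 99.7% confidence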;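 further: fluorescence intensity change per second fitted from 20 to 320 s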); conditions: Recombinant KvBeta, NADPH fluorescence decrease slope, 10 min; at 10 µM; stronger effect = lower value
# [6] = biological target: Muscarinic acetylcholine receptor M4 (Homo sapiens) (UniProt P08173); experiment: compounds altering M4/GIRK thallium flux, either direction, primary screen, M4 allosteric agonist project, cell-based, HEK293 M4/GIRK, BTC-AM (AID 625;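 active means fluorescence slope after compound addition differing from the mean of all tested samples at 99.7% confidence, mostly higher but some lower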;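 further: thallium influx through GIRK channels coupled to M4 in HEK293 cells with BTC-AM dye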); conditions: at 10 µM, actives lie on both sides
# Method in brief: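 System: HEK293 cells with M4 receptor and GIRK channels | Incubation: Cells overnight at 37 °C, BTC-AM loading 1 h, reads 2 min total | Technique: Kinetic BTC-AM fluorescence sampled at 1 Hz, 10 s pre-addition baseline | Measure: Post-addition slope, 15–24 s, of baseline-normalized fluorescence | Control set: Carbachol positive, DMSO negative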
# [7] = inhibitors of Sendai virus-induced IRF3 signaling, primary screen, TLR/RLR signaling modifier project, cell-based, Sendai virus stimulus, luciferase, 10K MLSCN set (AID 602276;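 active means inhibition at or above 50% at 10 µM; inactive means inhibition below 50%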;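 further: firefly luciferase from ISG56 promoter only with Renilla not read in this screen; 0% = Sendai virus plus DMSO and 100% = medium plus DMSO without virus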); conditions: HEK293 RL24 IRF3 luciferase reporter, at 10 µM, stronger effect = higher value
# [8] = inhibitors of poly I:C-induced TLR3 signaling, primary screen, cell-based, poly I:C stimulus, luciferase, 10K MLSCN set (AID 602277); conditions: HEK293-TLR3 RL24 IRF3 luciferase reporter, at 10 µM, stronger effect = higher value
# Chain of Muscarinic acetylcholine receptor M4 (Homo sapiens) (P08173 whole entry, looked up): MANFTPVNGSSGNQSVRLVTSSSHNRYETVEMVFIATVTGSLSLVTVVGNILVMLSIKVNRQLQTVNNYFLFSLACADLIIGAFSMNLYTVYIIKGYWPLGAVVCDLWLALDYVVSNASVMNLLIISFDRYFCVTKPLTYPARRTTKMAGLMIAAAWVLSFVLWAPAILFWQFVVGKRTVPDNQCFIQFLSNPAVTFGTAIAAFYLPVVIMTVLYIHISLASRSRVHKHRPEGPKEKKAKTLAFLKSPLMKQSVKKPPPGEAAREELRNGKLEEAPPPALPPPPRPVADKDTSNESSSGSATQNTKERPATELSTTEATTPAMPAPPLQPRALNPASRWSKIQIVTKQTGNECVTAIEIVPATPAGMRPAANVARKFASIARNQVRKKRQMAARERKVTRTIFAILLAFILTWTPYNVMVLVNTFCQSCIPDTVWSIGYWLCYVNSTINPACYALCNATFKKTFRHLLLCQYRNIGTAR
# Chain of Voltage-gated potassium channel subunit beta-2 (Rattus norvegicus) (P62483 whole entry, looked up): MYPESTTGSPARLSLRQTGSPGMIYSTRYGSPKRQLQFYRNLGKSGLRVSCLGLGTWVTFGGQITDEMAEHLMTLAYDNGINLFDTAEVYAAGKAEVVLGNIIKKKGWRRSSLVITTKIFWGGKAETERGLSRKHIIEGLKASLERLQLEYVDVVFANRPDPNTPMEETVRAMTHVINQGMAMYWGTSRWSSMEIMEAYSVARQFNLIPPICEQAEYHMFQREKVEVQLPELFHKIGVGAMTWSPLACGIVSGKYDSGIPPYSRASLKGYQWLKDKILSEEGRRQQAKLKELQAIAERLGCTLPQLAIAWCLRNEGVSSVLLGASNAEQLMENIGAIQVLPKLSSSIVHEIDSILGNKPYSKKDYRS
Compound,cell count [1],inhibition [1],inhibition of aggregation [2],nuclei count [2] [%],inhibition [3],nuclei count [3] [%],fluorescence slope [4],NADPH fluorescence slope [5],fluorescence slope [6],inhibition [7],inhibition [8]
Cc1nnc(NC(=O)Nc2cccc(Cl)c2)s1,481,-9.3% (inactive),-4.3% (inactive),66.7,9.5% (inactive),114,-0.574 (inactive),-1.8e-05 (inactive),0.00561 (inactive),-25% (inactive),-88.8% (inactive)
COC(=O)c1c(NC(=O)c2ccc(S(=O)(=O)N3CCOCC3)cc2)sc2c1CCN(C)C2,296,-9.1% (inactive),3% (inactive),117,-25.5% (inactive),114,-0.483 (inactive),-5.3e-05 (inactive),0.0054 (inactive),-9.85% (inactive),15.9% (inactive)
CC(=O)N(c1ccc(N(C(C)=O)S(=O)(=O)c2cccs2)cc1)S(=O)(=O)c1cccs1,458,1.3% (inactive),11.2% (inactive),99.2,-45.8% (inactive),99.4,-0.472 (inactive),-0.000256 (inactive),0.00408 (inactive),4.25% (inactive),7.23% (inactive)
Cc1ccccc1CN1CCN(CC(=O)NCc2ccco2)C1=O,395,-1.7% (inactive),-11.1% (inactive),97.3,-7.2% (inactive),109,-0.511 (inactive),-0.000109 (inactive),0.00663 (inactive),23.3% (inactive),22.7% (inactive)
Cc1ccc(F)cc1NC(=O)Cc1nn(C)c(=O)c2ccccc12,247,0.9% (inactive),4.8% (inactive),93.3,17.2% (inactive),102,-0.555 (inactive),-2.8e-05 (inactive),0.00476 (inactive),7.41% (inactive),-19% (inactive)
O=C(CSc1nnnn1Cc1ccccc1)Nc1ccc2c(c1)OCO2,551,-10.7% (inactive),10% (inactive),92.1,-1% (inactive),93.6,-0.257 (inactive),-9.5e-06 (inactive),0.00493 (inactive),1.63% (inactive),2.13% (inactive)
O=C(NC1CCCCC1)C1CC(O)CN1C(=O)OCc1ccccc1 (stereo not drawn),819,-4.1% (inactive),26.1% (inactive),104,-56.4% (inactive),98,-0.564 (inactive),-7.5e-06 (inactive),0.00452 (inactive),2.76% (inactive),14.7% (inactive)
CCn1c(Cc2ccc(OC)cc2)nnc1SCC(=O)Nc1cccc(C(=O)OC)c1,433,6% (inactive),0.9% (inactive),110,-29.7% (inactive),107,-0.469 (inactive),-1.6e-05 (inactive),0.00613 (inactive),12.3% (inactive),8.51% (inactive)
Cc1ccc(NS(=O)(=O)c2cn(C)cn2)cc1,491,-0.5% (inactive),7.8% (inactive),89.1,3.6% (inactive),107,-0.44 (inactive),-0.000336 (inactive),0.00531 (inactive),15.2% (inactive),17.6% (inactive)
CCOC(=O)N1CCN(C(=O)Nc2ccc3oc(C)nc3c2)CC1,254,4.2% (inactive),20.5% (inactive),84.8,-238% (inactive),116,-0.463 (inactive),1.5e-05 (inactive),0.00473 (inactive),5.52% (inactive),-2.82% (inactive)
CN1CCCc2cc(C#N)c(=O)[nH]c21,492,-9.7% (inactive),-0.4% (inactive),108,3.9% (inactive),85,-0.117 (active),1e-05 (inactive),0.00776 (inactive),11.5% (inactive),14% (inactive)
COCCCNC(=O)CCc1nc2cccnc2n1Cc1ccc(OC)cc1,462,4.3% (inactive),-13.4% (inactive),124,-16.4% (inactive),98.8,-0.286 (inactive),-2.5e-05 (inactive),0.006 (inactive),14.4% (inactive),1.17% (inactive)
Cn1c(=O)c2c(nc(SCC(=O)O)n2Cc2cccc(C(F)(F)F)c2)n(C)c1=O,204,-0.8% (inactive),-19.7% (inactive),77.2,9.2% (inactive),74.6,-0.531 (inactive),6.2e-06 (inactive),0.0052 (inactive),15.4% (inactive),13.8% (inactive)
N=c1sc2ccccc2n1-c1ccccc1,402,10.9% (inactive),14.5% (inactive),96.6,-469% (inactive),114,-0.583 (inactive),-1.3e-05 (inactive),0.00638 (inactive),15.3% (inactive),14.4% (inactive)
Cc1ccc(N2CC(C(=O)N3CCN(C(=O)c4ccco4)CC3)CC2=O)cc1 (stereo not drawn),600,2.2% (inactive),-16.3% (inactive),114,-39.1% (inactive),100,-0.571 (inactive),-5.1e-05 (inactive),0.00509 (inactive),17.5% (inactive),21.1% (inactive)
CCCC(C(=O)NCc1ccco1)N(C(=O)CNS(=O)(=O)c1ccc(Cl)cc1)C1CCCC1 (stereo not drawn),387,-0.7% (inactive),-2.5% (inactive),110,-210% (inactive),111,-0.522 (inactive),-1.1e-05 (inactive),0.00544 (inactive),24.7% (inactive),25.7% (inactive)
COC(=O)C1(C(=O)OC)Sc2ccccc2C1=O,427,-11.6% (inactive),12.5% (inactive),75.3,30.1% (inactive),97.1,-0.571 (inactive),1.6e-05 (inactive),0.0074 (inactive),13% (inactive),17.2% (inactive)
Cc1cccn2c(=O)c3cc(C#N)c(=O)n(CCCN4CCOCC4)c3nc12,519,1% (inactive),15.5% (inactive),71.7,-24.9% (inactive),173,-0.153 (inactive),-1.6e-05 (inactive),0.00481 (inactive),11.2% (inactive),40.1% (inactive)
COc1ccc(C2=Nn3c(nnc3-c3cccnc3)SC2)cc1,367,-0.8% (inactive),6.7% (inactive),104,25.5% (inactive),109,-0.464 (inactive),1.1e-05 (inactive),0.00808 (inactive),5.59% (inactive),7.82% (inactive)
CC(C(=O)N1CCCCC1)n1ncn2cccc2c1=O (stereo not drawn),397,-2.5% (inactive),0.4% (inactive),94.2,-4.6% (inactive),97.4,-0.595 (inactive),-2.8e-05 (inactive),0.00463 (inactive),6.93% (inactive),98.3% (active)
Cc1sc2ncnc(OCC(=O)N3CCN(S(=O)(=O)c4ccc(Cl)cc4)CC3)c2c1C,682,-9.4% (inactive),-30.8% (inactive),122,-50.8% (inactive),124,-0.612 (inactive),-4.9e-06 (inactive),0.00511 (inactive),-76.1% (inactive),98.9% (active)
CC(=O)Nc1cccc(-c2nnc(-c3ccccc3)o2)c1,378,0.4% (inactive),4.1% (inactive),105,-93.4% (inactive),136,-0.582 (inactive),-3e-05 (inactive),0.00721 (inactive),-35.6% (inactive),-134% (inactive)
Cc1ccc(-n2nnnc2SCC(=O)N2CCc3ccccc3C2)cc1,526,-10.2% (inactive),-6.8% (inactive),104,-28.6% (inactive),148,-0.49 (inactive),8.4e-07 (inactive),0.00503 (inactive),8.66% (inactive),11% (inactive)
O=C(CN1C(=O)c2cccc3cccc1c23)Nc1ccccc1C(=O)NCc1ccco1,584,-29.6% (inactive),-3.5% (inactive),98.7,-37.6% (inactive),105,-0.0129 (inactive),-5.3e-06 (inactive),0.00606 (inactive),8.08% (inactive),13.4% (inactive)
Cc1ccc(-c2csc3nnc(SCC(=O)NCc4ccco4)n23)cc1,656,5.2% (inactive),-2.5% (inactive),101,-76.9% (inactive),94.1,-0.556 (inactive),-2.1e-05 (inactive),0.00536 (inactive),17.2% (inactive),19.3% (inactive)
Cc1onc(-c2ccccc2)c1C(=O)Nc1ccnn1C1CCCCC1,387,1.4% (inactive),0.6% (inactive),94.4,8.4% (inactive),81.7,-0.367 (inactive),-8.4e-05 (inactive),0.00689 (inactive),9.16% (inactive),18.3% (inactive)
O=c1c(F)cn(C2CCCO2)c(=O)n1Cc1c(F)cccc1Cl (stereo not drawn),738,-7.1% (inactive),-9.4% (inactive),103,-114% (inactive),140,-0.549 (inactive),-1.3e-05 (inactive),0.00479 (inactive),5.15% (inactive),13.2% (inactive)
Cc1cc(C)n(CCCNC(=O)c2ccc(S(=O)(=O)NCc3ccco3)cc2)n1,682,-4.4% (inactive),-3.9% (inactive),108,-9.9% (inactive),136,-0.562 (inactive),-8.3e-05 (inactive),0.00603 (inactive),18.9% (inactive),23% (inactive)
